# Source: ChEMBL document CHEMBL1914291, “Ptilomycalin A inhibits laccase and melanization in Cryptococcus neoformans” (Bioorg Med Chem, 2011)
# The source made the active and inactive calls. The calls are words filed in the database; no cut-off is given here.
# Key:
# Cryptococcus neoformans [1] = experiment: Antimelanogenic activity in non-melanized Cryptococcus neoformans var. grubii assessed as inhibition of pigmentation at 200 ug/mL after 10 days by microtiter plate assay in presence of 1 mM catecholamine; type: functional
# Outline: (§1)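 Broth assay in microtiter plates. An overnight culture of non-melanized C. neoformans var. grubii is diluted in fresh defined minimal medium to OD about 0.010–0.020. It is exposed to single sublethal concentrations (from DMSO; cells/DMSO control) in medium with 1 mM catecholamine (epinephrine, dopamine or L-dopa) at 30 °C. Pigmentation is scored visually at 10 days, with an additional check at 21 days.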
# Cryptococcus gattii [2] = experiment: Antifungal activity in Cryptococcus neoformans var. gattii assessed as clear halo diameter at 20 ug after 6 to 8 days by halo assay in presence of epinephrine; type: functional, Cryptococcus bacillisporus; conditions: read-out: DIZ
# Outline: (§2)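 Paper-disk diffusion halo assay on lawns of C. neoformans (MAT α; var. grubii H99 serotype A, var. gattii serotype B) in defined minimal medium agar with 1 mM catecholamine (L-dopa, dopamine or epinephrine). Compounds were dissolved in DMSO and applied to 6.5 mm disks, which were dried 3 h at RT. Plates were incubated at 30 °C for 6–8 days and the clear halo diameter was measured in mm.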
# Cryptococcus gattii [3] = experiment: Antifungal activity in Cryptococcus neoformans var. gattii assessed as clear halo diameter at 2 ug after 6 days by halo assay in presence of 1 mM L-dopa; type: functional, Cryptococcus bacillisporus; outline: as §2
# Cryptococcus neoformans [4] = experiment: Antifungal activity in Cryptococcus neoformans var. grubii assessed as clear halo diameter at 20 ug after 6 to 8 days by halo assay in presence of dopamine; type: functional; conditions: read-out: DIZ; outline: as §2
# Cryptococcus neoformans [5] = experiment: Antifungal activity in Cryptococcus neoformans var. grubii assessed as clear halo diameter at 20 ug after 6 to 8 days by halo assay in presence of epinephrine; type: functional; conditions: read-out: DIZ; outline: as §2
# Cryptococcus neoformans [6] = experiment: Antimelanogenic activity in non-melanized Cryptococcus neoformans var. grubii assessed as inhibition of pigmentation at 0.0625 ug/mL after 10 days by microtiter plate assay in presence of 1 mM catecholamine; type: functional
# Outline: (§3)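 Overnight non-melanized culture diluted in fresh defined minimal medium to OD about 0.010–0.020. Cells were exposed to compound from DMSO stock in microtiter wells containing 1 mM catecholamine (epinephrine, dopamine or L-dopa) and grown 10 days at 30 °C. Melanization/pigmentation was scored visually against cell-only and DMSO controls.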
# Cryptococcus gattii [7] = experiment: Antifungal activity in Cryptococcus neoformans var. gattii assessed as clear halo diameter at 20 ug after 6 to 8 days by halo assay in presence of L-dopa; type: functional, Cryptococcus bacillisporus; conditions: read-out: DIZ; outline: as §2
# Cryptococcus neoformans [8] = experiment: Antifungal activity in Cryptococcus neoformans var. grubii assessed as clear halo diameter at 2 ug after 6 days by halo assay in presence of 1 mM L-dopa; type: functional; outline: as §2
# Cryptococcus gattii [9] = experiment: Antifungal activity in Cryptococcus neoformans var. gattii assessed as clear halo diameter at 20 ug after 6 to 8 days by halo assay in presence of dopamine; type: functional, Cryptococcus bacillisporus; conditions: read-out: DIZ; outline: as §2
# Cryptococcus neoformans [10] = experiment: Antifungal activity in Cryptococcus neoformans var. grubii assessed as clear halo diameter at 20 ug after 6 to 8 days by halo assay in presence of L-dopa; type: functional; conditions: read-out: DIZ; outline: as §2
# [11] = test system: Human immunodeficiency virus; experiment: Inhibition of DNA polymerase activity of HIV reverse transcriptase at 10 uM
# Cryptococcus neoformans [12] = experiment: Antimelanogenic activity in non-melanized Cryptococcus neoformans var. grubii assessed as inhibition of pigmentation at 0.8 ug/mL after 10 days by microtiter plate assay in presence of 1 mM catecholamine; type: functional; outline: as §1
# Cryptococcus neoformans [13] = experiment: Antimelanogenic activity in Cryptococcus neoformans var. grubii assessed as halo diameter surrounded by non-melanized cells at 20 ug after 6 to 8 days by halo assay in presence of dopamine; type: functional; conditions: read-out: DIZ
# Outline: (§4)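 Paper-disk diffusion halo assay on a lawn of C. neoformans (MAT α; var. grubii H99 serotype A, var. gattii serotype B). Medium is defined minimal medium agar with 1 mM catecholamine (L-dopa, dopamine or epinephrine). Compound is delivered from DMSO stock onto 6.5 mm disks, which are dried 3 h at RT. Incubation is 30 °C for 6–8 days. The read-out is halo diameter (mm), with the halo checked for non-melanized cells.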
# Cryptococcus neoformans [14] = experiment: Antimelanogenic activity in non-melanized Cryptococcus neoformans var. grubii assessed as onset day of melanization at 2 uM by drop test assay in presence of 1 mM L-dopa (reference value: 6 days); type: functional
# Outline: (§5)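 Drop test. C. neoformans culture at 10^7 cells/mL is dosed with compound at 0, 0.06, 0.2, 0.6 and 2 μM. It is dropped onto defined minimal medium plates with 1 mM L-dopa and incubated at 30 °C until melanization occurs. The read-out is the onset day of melanization.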
# Cryptococcus neoformans [15] = experiment: Antimelanogenic activity in Cryptococcus neoformans var. grubii assessed as halo diameter surrounded by non-melanized cells at 20 ug after 6 to 8 days by halo assay in presence of epinephrine; type: functional; conditions: read-out: DIZ; outline: as §4
# Cryptococcus neoformans [16] = experiment: Antimelanogenic activity in non-melanized Cryptococcus neoformans var. grubii assessed as onset day of melanization at 0.6 uM by drop test assay in presence of 1 mM L-dopa (reference value: 6 days); type: functional; outline: as §5
# Cryptococcus neoformans [17] = experiment: Antimelanogenic activity in Cryptococcus neoformans var. grubii assessed as halo diameter surrounded by non-melanized cells at 10 ug after 6 days by halo assay in presence of 1 mM L-dopa; type: functional; outline: as §4
# Cryptococcus neoformans [18] = experiment: Antimelanogenic activity in Cryptococcus neoformans var. grubii assessed as halo diameter surrounded by non-melanized cells at 20 ug after 6 to 8 days by halo assay in presence of L-dopa; type: functional; conditions: read-out: DIZ; outline: as §4
# Cryptococcus neoformans [19] = experiment: Antimelanogenic activity in non-melanized Cryptococcus neoformans var. grubii assessed as onset day of melanization at 0.06 uM by drop test assay in presence of 1 mM L-dopa (reference value: 6 days); type: functional; outline: as §5
# [20] = Inhibition of laccase in Cryptococcus neoformans var. grubii assessed as production of dopachrome using 100 uM epinephrine as substrate preincubated for 30 mins before substrate addition
# Outline: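 Whole-cell laccase assay. C. neoformans var. grubii is grown in asparagine salts without glucose to raise laccase, then permeabilized with toluene-ethanol (1:4). Inhibitor (0–1 mM range) is preincubated for 30 min before adding 100 μM epinephrine. Dopachrome is read at 480 nm. IC50 is the mean of two experiments with SE; NaN3 is the positive control.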
# Cryptococcus neoformans [21] = experiment: Antimelanogenic activity in non-melanized Cryptococcus neoformans var. grubii assessed as inhibition of pigmentation at 0.8 ug/mL after 21 days by microtiter plate assay in presence of 1 mM catecholamine; type: functional; outline: as §1
# Laccase [22] = molecular target: T1, Laccase (Trametes versicolor, UniProt O94222); experiment: Inhibition of Trametes versicolor laccase assessed as production of dopachrome using 200 uM dopamine as substrate preincubated for 30 mins before substrate addition
# T1 sequence (O94222 whole entry): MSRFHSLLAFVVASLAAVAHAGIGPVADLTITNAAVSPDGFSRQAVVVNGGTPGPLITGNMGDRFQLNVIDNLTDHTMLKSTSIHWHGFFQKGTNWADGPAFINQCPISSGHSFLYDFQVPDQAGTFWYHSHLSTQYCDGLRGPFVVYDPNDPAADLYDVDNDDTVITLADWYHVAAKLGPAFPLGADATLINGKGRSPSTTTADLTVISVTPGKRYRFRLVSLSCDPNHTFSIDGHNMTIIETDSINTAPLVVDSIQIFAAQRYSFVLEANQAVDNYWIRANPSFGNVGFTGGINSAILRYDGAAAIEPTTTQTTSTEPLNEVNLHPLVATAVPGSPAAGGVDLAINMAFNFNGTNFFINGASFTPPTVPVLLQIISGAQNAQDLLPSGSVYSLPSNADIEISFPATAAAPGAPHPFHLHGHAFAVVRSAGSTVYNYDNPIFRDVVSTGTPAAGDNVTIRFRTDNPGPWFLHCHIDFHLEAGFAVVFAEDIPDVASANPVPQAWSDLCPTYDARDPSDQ
# Outline: (§6)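 Cell-free assay with purified Trametes versicolor laccase. Inhibitor (0–1 mM range) is preincubated with the enzyme for 30 min before substrate is added. Substrates are epinephrine 100 μM, dopamine 200 μM or L-dopa 300 μM. Dopachrome formation is monitored colorimetrically at 480 nm. IC50 is taken from dose-response curves, mean of two experiments with SE; NaN3 is the positive control.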
# Cryptococcus gattii [23] = experiment: Antimelanogenic activity in Cryptococcus neoformans var. gattii assessed as halo diameter surrounded by non-melanized cells at 20 ug after 6 to 8 days by halo assay in presence of L-dopa; type: functional, Cryptococcus bacillisporus; conditions: read-out: DIZ; outline: as §4
# Cryptococcus gattii [24] = experiment: Antimelanogenic activity in Cryptococcus neoformans var. gattii assessed as halo diameter surrounded by non-melanized cells at 20 ug after 6 to 8 days by halo assay in presence of dopamine; type: functional, Cryptococcus bacillisporus; conditions: read-out: DIZ; outline: as §4
# Laccase [25] = molecular target: T1, Laccase; experiment: Inhibition of Trametes versicolor laccase assessed as production of dopachrome using 100 uM epinephrine as substrate preincubated for 30 mins before substrate addition; outline: as §6
# Cryptococcus neoformans [26] = experiment: Antimelanogenic activity in non-melanized Cryptococcus neoformans var. grubii assessed as delay of melanization by drop test assay in presence of 1 mM L-dopa; type: functional; outline: as §5
# Laccase [27] = molecular target: T1, Laccase; experiment: Inhibition of Trametes versicolor laccase assessed as production of dopachrome using 300 uM L-dopa as substrate preincubated for 30 mins before substrate addition; outline: as §6
# Cryptococcus gattii [28] = experiment: Antimelanogenic activity in Cryptococcus neoformans var. gattii assessed as halo diameter surrounded by non-melanized cells at 20 ug after 6 to 8 days by halo assay in presence of epinephrine; type: functional, Cryptococcus bacillisporus; conditions: read-out: DIZ; outline: as §4
# Cryptococcus gattii [29] = experiment: Antimelanogenic activity in Cryptococcus neoformans var. gattii assessed as halo diameter surrounded by non-melanized cells at 10 ug after 6 days by halo assay in presence of 1 mM L-dopa; type: functional, Cryptococcus bacillisporus; outline: as §4
# Cryptococcus neoformans [30] = experiment: Antimelanogenic activity in non-melanized Cryptococcus neoformans var. grubii assessed as inhibition of pigmentation at 0.5 ug/mL after 10 days by microtiter plate assay in presence of 1 mM catecholamine; type: functional; outline: as §3
smiles,measurement,setting,value
O=C(O)CNCP(=O)(O)O,Activity,Cryptococcus neoformans [1],inactive
C[C@@H]1[C@H](O)[C@@H](C)/C=C/C=C/C=C/C=C/C=C/C=C/C=C/[C@H](O[C@@H]2O[C@H](C)[C@@H](O)[C@H](N)[C@@H]2O)C[C@@H]2O[C@](O)(C[C@@H](O)C[C@@H](O)[C@H](O)CC[C@@H](O)C[C@@H](O)CC(=O)O[C@H]1C)C[C@H](O)[C@H]2C(=O)O [AMPHOTERICIN B],zone of inhibition at 20 µg/disc,Cryptococcus gattii [2],18 mm
same,diameter of the inhibition zone (DIZ),Cryptococcus gattii [3],10 mm
same,zone of inhibition at 20 µg/disc,Cryptococcus neoformans [4],18 mm
same,zone of inhibition at 20 µg/disc,Cryptococcus neoformans [5],18 mm
same,Activity,Cryptococcus neoformans [6],inactive
same,zone of inhibition at 20 µg/disc,Cryptococcus gattii [7],17 mm
same,diameter of the inhibition zone (DIZ),Cryptococcus neoformans [8],15.5 mm
same,zone of inhibition at 20 µg/disc,Cryptococcus gattii [9],22 mm
same,zone of inhibition at 20 µg/disc,Cryptococcus neoformans [10],21 mm
CC[C@H]1CCCC[C@@]2(C[C@@H]3CC[C@@H]4[C@H](C(=O)OCCCCCCCCCCCCCCCC(=O)N(CCCN)CCCCN)[C@]5(CCC[C@@H](C)O5)NC(=[N+]34)N2)O1.[Cl-] [PTILOMYCALIN A],inhibition,[11],60%
same,Activity,Cryptococcus neoformans [12],Active
same,zone of inhibition at 20 µg/disc,Cryptococcus neoformans [13],15 mm
same,Time,Cryptococcus neoformans [14],25 days
same,zone of inhibition at 20 µg/disc,Cryptococcus neoformans [15],12 mm
same,Time,Cryptococcus neoformans [16],20 days
same,diameter of the inhibition zone (DIZ),Cryptococcus neoformans [17],13.5 mm
same,zone of inhibition at 20 µg/disc,Cryptococcus neoformans [18],17 mm
same,Time,Cryptococcus neoformans [19],9 days
same,IC50,[20],7.3 µM
same,Activity,Cryptococcus neoformans [21],Active
same,IC50,Laccase [22],4.9 µM
same,zone of inhibition at 20 µg/disc,Cryptococcus gattii [23],17 mm
same,zone of inhibition at 20 µg/disc,Cryptococcus gattii [24],18 mm
same,IC50,Laccase [25],4.7 µM
same,Activity,Cryptococcus neoformans [26],Dose-dependent effect
same,IC50,Laccase [27],5.8 µM
same,zone of inhibition at 20 µg/disc,Cryptococcus gattii [28],12 mm
same,diameter of the inhibition zone (DIZ),Cryptococcus gattii [29],9.5 mm
Clc1ccc(COC(Cn2ccnc2)c2ccc(Cl)cc2Cl)c(Cl)c1 (centres undefined),Activity,Cryptococcus neoformans [30],inactive
[N-]=[N+]=[N-] [SODIUM AZIDE],IC50,[20],329 µM
same,IC50,Laccase [22],257 µM
same,IC50,Laccase [25],263 µM
same,IC50,Laccase [27],279 µM
